The source made the active and inactive calls. The rule behind the calls is not given here.
Tests used:
HeLa [1] = experiment: Antiproliferative activity against human HeLa cells assessed as reduction in cell growth after 48 hrs by MTT assay; format: functional, cell-based
HeLa [2] = experiment: Induction of cell cycle arrest in human HeLa cells assessed as debris content at 15 uM after 24 hrs by PI staining based flow cytometric analysis (reference value: 0.05%); format: functional
HeLa [3] = experiment: Induction of cell cycle arrest in human HeLa cells assessed as accumulation at S phase at 7.5 uM after 24 hrs by PI staining based flow cytometric analysis (reference value: 18.38%); format: functional
HeLa [4] = experiment: Induction of cell cycle arrest in human HeLa cells assessed as accumulation at G2/M phase at 7.5 uM after 24 hrs by PI staining based flow cytometric analysis (reference value: 11.76%); format: functional
HeLa [5] = experiment: Induction of cell cycle arrest in human HeLa cells assessed as accumulation at G0/G1 phase at 7.5 uM after 24 hrs by PI staining based flow cytometric analysis (reference value: 69.86%); format: functional
HeLa [6] = experiment: Induction of cell cycle arrest in human HeLa cells assessed as debris content at 7.5 uM after 24 hrs by PI staining based flow cytometric analysis (reference value: 0.05%); format: functional
Tubulin (Homo sapiens) [7] = molecular target: T1, Tubulin (Homo sapiens) (UniProt P68371+Q9H4B7+P0DPH7+P68366+Q13509+Q71U36+P04350+Q3ZCM7+P07437+P68363+Q9BQE3+Q6PEY2+Q13885+Q9BVA1+Q9BUF5); experiment: Inhibition of tubulin polymerization (unknown origin) at 10 uM relative to control; format: protein-complex assay
Procedure, shortened: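 In vitro tubulin polymerization measured with compounds at a final concentration of 10 μM; result given as percent inhibition.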

HCT-116 = experiment: Antiproliferative activity against human HCT116 cells assessed as reduction in cell viability; format: functional, cell-based
PC-3 = experiment: Antiproliferative activity against human PC3 cells assessed as reduction in cell viability; format: functional, cell-based
HeLa [8] = experiment: Induction of cell cycle arrest in human HeLa cells assessed as accumulation at G0/G1 phase at 15 uM after 24 hrs by PI staining based flow cytometric analysis (reference value: 69.86%); format: functional
HeLa [9] = experiment: Induction of cell cycle arrest in human HeLa cells assessed as accumulation at G2/M phase at 15 uM after 24 hrs by PI staining based flow cytometric analysis (reference value: 11.76%); format: functional
HeLa [10] = experiment: Induction of cell cycle arrest in human HeLa cells assessed as accumulation at S phase at 15 uM after 24 hrs by PI staining based flow cytometric analysis (reference value: 18.38%); format: functional
HeLa [11] = experiment: Induction of cell cycle arrest in human HeLa cells assessed as debris content at 30 uM after 24 hrs by PI staining based flow cytometric analysis (reference value: 0.05%); format: functional
HeLa [12] = experiment: Induction of cell cycle arrest in human HeLa cells assessed as accumulation at G0/G1 phase at 30 uM after 24 hrs by PI staining based flow cytometric analysis (reference value: 69.86%); format: functional
HeLa [13] = experiment: Induction of cell cycle arrest in human HeLa cells assessed as accumulation at G2/M phase at 30 uM after 24 hrs by PI staining based flow cytometric analysis (reference value: 11.76%); format: functional
HeLa [14] = experiment: Induction of cell cycle arrest in human HeLa cells assessed as accumulation at S phase at 30 uM after 24 hrs by PI staining based flow cytometric analysis (reference value: 18.38%); format: functional
HeLa [15] = experiment: Induction of cell cycle arrest in human HeLa cells assessed as accumulation of cells at G2/M phase after 24 hrs by PI-staining based flow cytometric analysis; format: functional
Tubulin (Homo sapiens) [16] = molecular target: T1, Tubulin (Homo sapiens); experiment: Inhibition of tubulin polymerization in human HeLa cells assessed as disruption of alpha tubulin at 15 to 30 uM after 12 hrs by immunofluorescence based confocal microscopy; format: cell-based
Procedure, shortened: (§1)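 HeLa cells grown on glass coverslips, incubated with compound at 15 or 30 μM for 12 h, then fixed; α- and β-tubulin visualized by immunocytochemistry and confocal microscopy, compared with untreated cells.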

Tubulin (Homo sapiens) [17] = molecular target: T1, Tubulin (Homo sapiens); experiment: Inhibition of tubulin polymerization in human HeLa cells assessed as disruption of beta tubulin at 15 to 30 uM after 12 hrs by immunofluorescence based confocal microscopy; format: cell-based; procedure, shortened: as §1
Tubulin (Homo sapiens) [18] = molecular target: T1, Tubulin (Homo sapiens); experiment: Inhibition of tubulin polymerization in human HeLa cells assessed as microtubule spindle shrinkage around nucleus at 15 to 30 uM after 12 hrs by immunofluorescence based confocal microscopy; format: cell-based; procedure, shortened: as §1
Tubulin (Homo sapiens) [19] = molecular target: T1, Tubulin (Homo sapiens); experiment: Inhibition of tubulin polymerization in human HeLa cells assessed as cell membrane rounding at 15 to 30 uM after 12 hrs by immunofluorescence based confocal microscopy; procedure, shortened: as §1
HeLa [20] = experiment: Antiproliferative activity against human HeLa cells assessed as reduction in cell viability; format: functional, cell-based

O=C(Nc1ccncc1)C(=O)Nc1c(C(=O)C2CC2)[nH]c2cc(Cl)ccc12 was tested, and the IC50 (HeLa [1]) was 80.7 µM.

For O=C(CNc1ccccc1)Nc1c(C(=O)c2ccccc2)[nH]c2cc(Cl)ccc12, the Activity (HeLa [2]) was 0%, the Activity (HeLa [3]) was 17.7% and the Activity (HeLa [4]) was 14.2%. The Activity (HeLa [5]) was 68.1%, the Activity (HeLa [6]) was 0.04% and the inhibition (Tubulin (Homo sapiens) [7]) was 46%. The IC50 (HCT-116) was 12 µM, the IC50 (PC-3) was 14.4 µM and the IC50 (HeLa [1]) was 15.4 µM. For the same molecule, the Activity (HeLa [8]) was 64.57%, the Activity (HeLa [9]) was 20.7% and the Activity (HeLa [10]) was 14.73%. It also gave an Activity (HeLa [11]) of 0.07%, an Activity (HeLa [12]) of 64.24% and an Activity (HeLa [13]) of 25.2%. For the same molecule, the Activity (HeLa [14]) was 10.56%, the Activity (HeLa [15]) was “Dose-dependent effect” and the inhibition (Tubulin (Homo sapiens) [16]) was “Active”. The inhibition (Tubulin (Homo sapiens) [17]) was “Active”, the inhibition (Tubulin (Homo sapiens) [18]) was “Active” and the inhibition (Tubulin (Homo sapiens) [19]) was “Active”.

Work on COc1cc(NCC(=O)Nc2c(C(=O)c3ccccc3)[nH]c3cc(Cl)ccc23)cc(OC)c1OC yielded an IC50 (HeLa [1]) of over 100 µM.

Molecule Cc1ccc2c(NC(=O)C(=O)Nc3ccncc3)c(C(=O)C3CC3)[nH]c2c1 has an IC50 (HeLa [1]) of over 100 µM.

COc1ccc(C(=O)c2[nH]c3ccccc3c2NC(=O)CNc2ccccc2C)cc1 gave an IC50 (HeLa [1]) of 27.9 µM.

COc1cc2c(c(OC)c1OC)-c1ccc(OC)c(=O)cc1[C@@H](NC(C)=O)CC2 [COLCHICINE] was tested, and the IC50 (HCT-116) was 0.25 µM and the IC50 (HeLa [1]) was 0.03 µM.

Molecule O=C(Nc1ccncc1)C(=O)Nc1c(C(=O)c2ccccc2)[nH]c2cc(Cl)ccc12 has an IC50 (HeLa [1]) of over 100 µM.

With O=C(Nc1ccncc1)C(=O)Nc1c(C(=O)C2CC2)[nH]c2ccccc12 the IC50 (HeLa [1]) was over 100 µM.

For Cc1ccc2c(NC(=O)C(=O)Nc3ccccc3)c(C(=O)c3ccccc3)[nH]c2c1, the IC50 (HeLa [1]) was 55.2 µM.

O=C(Nc1ccncc1)C(=O)Nc1c(C(=O)c2ccco2)[nH]c2ccccc12 gave an IC50 (HeLa [1]) of 56.8 µM.

Cc1ccc(C(=O)c2[nH]c3ccccc3c2NC(=O)CNc2ccccc2C)cc1 was tested, and the IC50 (HeLa [1]) was 31.1 µM.

O=C(Nc1ccccc1)C(=O)Nc1c(C(=O)C2CC2)[nH]c2ccccc12 gave an IC50 (HeLa [1]) of over 100 µM.

With O=C(Nc1ccccc1)C(=O)Nc1c[nH]c2ccccc12 the IC50 (HeLa [1]) was 76.7 µM.

CC(=O)c1[nH]c2cc(Cl)ccc2c1NC(=O)C(=O)Nc1ccncc1 was tested, and the IC50 (HeLa [1]) was 69.6 µM.

For COc1ccc(C(=O)c2[nH]c3cc(Cl)ccc3c2NC(=O)CNc2cc(OC)c(OC)c(OC)c2)cc1, the IC50 (HeLa [1]) was over 100 µM.

With COc1ccc(C(=O)c2[nH]c3cc(Cl)ccc3c2NC(=O)CNc2ccc(C)cc2)cc1 the inhibition (Tubulin (Homo sapiens) [7]) was 29%, the IC50 (HCT-116) was 20.4 µM and the IC50 (PC-3) was 15.8 µM. The IC50 (HeLa [1]) was 18.3 µM.

Molecule COc1ccc(NCC(=O)Nc2c(C(=O)c3ccc(OC)cc3)[nH]c3ccccc23)cc1 has an inhibition (Tubulin (Homo sapiens) [7]) of 7%, an IC50 (HCT-116) of 46.9 µM and an IC50 (PC-3) of 43.7 µM. It also gave an IC50 (HeLa [1]) of 16.2 µM.

In the case of Cc1ccc2c(NC(=O)C(=O)Nc3ccccc3)c(C(=O)C3CC3)[nH]c2c1, the IC50 (HeLa [1]) is reported as 82.3 µM.

In the case of CC(=O)c1[nH]c2ccccc2c1NC(=O)C(=O)Nc1ccncc1, the IC50 (HeLa [1]) is reported as 62.4 µM.

For Cc1ccc2c(NC(=O)C(=O)Nc3ccncc3)c(C(=O)c3ccco3)[nH]c2c1, the IC50 (HeLa [1]) was 56.9 µM.

O=C(Nc1ccncc1)C(=O)Nc1c(C(=O)c2ccco2)[nH]c2cc(Cl)ccc12 gave an IC50 (HeLa [1]) of 21.8 µM.

For O=C(Nc1ccccc1)C(=O)Nc1c(C(=O)c2ccccc2)[nH]c2cc(Cl)ccc12, the IC50 (HeLa [1]) was 29.2 µM.

For CC(=O)c1[nH]c2cc(C)ccc2c1NC(=O)C(=O)Nc1ccncc1, the IC50 (HeLa [1]) was over 100 µM.

With O=C(Nc1ccncc1)C(=O)Nc1c[nH]c2ccccc12 the IC50 (HeLa [1]) was over 100 µM.

Molecule O=C(Nc1ccccc1)C(=O)Nc1c(C(=O)c2ccccc2)[nH]c2ccccc12 has an IC50 (HeLa [1]) of 62.9 µM.

Molecule O=C(Nc1ccncc1)C(=O)Nc1c(C(=O)c2ccccc2)[nH]c2ccccc12 has an IC50 (HeLa [1]) of 85.3 µM.

Work on Cc1ccc2c(NC(=O)C(=O)Nc3ccncc3)c(C(=O)c3ccccc3)[nH]c2c1 yielded an IC50 (HeLa [1]) of 75.1 µM.

Work on O=C(Nc1ccccc1)C(=O)Nc1c(C(=O)C2CC2)[nH]c2cc(Cl)ccc12 yielded an IC50 (HeLa [1]) of over 100 µM.

With O=C(Nc1ccncc1)C(=O)c1cn(Cc2ccc(Cl)cc2)c2ccccc12 [INDIBULIN] the IC50 (HeLa [20]) was 0.115 µM.

For COc1ccc(C(=O)c2[nH]c3cc(Cl)ccc3c2NC(=O)CNc2ccc(F)cc2)cc1, the inhibition (Tubulin (Homo sapiens) [7]) was 43%, the IC50 (HCT-116) was 18.2 µM and the IC50 (PC-3) was 21.8 µM. It also gave an IC50 (HeLa [1]) of 16.7 µM.

From ChEMBL document CHEMBL4602616, “Design, synthesis and biological evaluation of novel indole-based oxalamide and aminoacetamide derivatives as tubulin polymerization inhibitors” (Bioorg Med Chem Lett, 2020)
